# Source: PubChem (several laboratories)
# TWEAK-Fn14 inh – blocks TWEAK-Fn14 interaction in a reporter cell assay. AID 1159606. TWEAK-stimulated Fn14 reporter cells, luciferase luminescence, 8 h. 360,000 compounds, 2% hits. inhibition, % at 10 µM; in the data active means inhibition above about 50%
# FN deposition inh – fibronectin deposition inhibition. AH1F fibroblasts, Alexa488-fibronectin deposition fluorescence, overnight. inhibition, % at 12.6 µM. 350,000 compounds, 0.086% hits;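 active means mean inhibition across replicates of 30% or more, regardless of how many single replicates reach that level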;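 further: positive control wells lacked labelled fibronectin entirely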
#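 Schedule: 1 h cell adhesion before compound, then overnight fibronectin incubation; test system: AH1F fibroblast monolayer depositing Alexa488-labelled fibronectin into matrix; quantity: 10000 AH1F cells per well; probe or stimulus: fluorescent fibronectin at 24 nM final; signal: fluorescence, ex 485 nm, em 525 nm; evaluation: percent inhibition as loss of matrix-bound fibronectin fluorescence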
# TROY signal inh – blocks TROY-dependent signaling in reporter cells | Q293 LMP1-TROYcd NF-kB luciferase reporter, 4 h | inhibition, % at 10 µM | 360,000 compounds, 0.98% hits;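 active means compounds whose plate-normalised and pattern-corrected inhibition of the luciferase reporter signal at the single screening dose is 50% or more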
# EWS-Fli inh – inhibitors of EWS/Fli oncoprotein transcriptional activity; A673 NR0B1-luciferase reporter, viability-normalised; inhibition, % at 12.6 µM; 350,000 compounds, 0.67% hits; AID 651661;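 active means mean inhibition of at least 50% after viability correction, with every replicate also passing that limit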;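 further: firefly luciferase signal divided by Alamar Blue viability fluorescence both relative to DMSO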
# LGR2 antag – Drosophila LGR2 receptor signaling inhibition. inhibition, % at 9.99 µM. HEK293 LGR2, CRE-luciferase, bursicon-stimulated, 4 h. 380,000 compounds, 0.35% hits;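 active means drop in luminescence signal, shown as inhibition above about 50% in the replicate tests, limit read from the data, passing the limit was not always enough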;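 further: agonist challenge used bursicon conditioned medium at about half maximal strength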
# Xi reactivation – X-chromosome reactivation activator | XiGFP mouse fibroblasts, % GFP-positive cells imaging, 3 d; cells co-treated with 5-aza-dC sensitizer; scaled so ellipticine positive control = 100% | activation, % at 7.58 µM | 360,000 compounds, 0.055% hits;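 active means mean normalized replicate activation at least 10% and every replicate at or above 10%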;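 further: 0% = median of on-plate neutral control wells and 100% = ellipticine 6 µM median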
#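 assay system = SV40-immortalized XiGFP fibroblast cells, line 68-5-11 | buffer or medium = DMEM plus 5-aza-dC sensitizer | doses = single-point pinned compound dosing | times = 3-day compound exposure, then 15 min fixation at room temperature | benchmarks = positive control ellipticine, 6 µM final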
# Starred values were filed as active, the others as inactive; ? = inconclusive; nt = no result given. Compounds with a hit are over-represented: about 2.3% of the library has one in this group of screens.
SMILES,TWEAK-Fn14 inh,FN deposition inh,TROY signal inh,EWS-Fli inh,LGR2 antag,Xi reactivation
CCOC(=O)c1ccc(NC(=O)c2nc(SC)ncc2Cl)cc1,-31,-8,-9,-6,1,0
CCCNC(=O)[C@H]1[C@H](CO)[C@H]2Cn3c(ccc(/C=C/c4ccccc4)c3=O)[C@@H]1N2C(=O)C1CCC1,nt,nt,nt,-4,-9,0
COc1ccccc1OC(C)C(=O)Nc1nc(-c2ccc(S(=O)(=O)N3CCOCC3)cc2)cs1 (stereo unspecified),40,1,15,nt,nt,nt
O=C(Nc1nc(-c2ccccc2)c(-c2ccccc2)s1)c1ccc(S(=O)(=O)N2CCCCC2)cc1,-20,6,-9,nt,-1,1
Cc1cc(/C=C2/C(=O)NN(c3ccccc3)C2=O)c(C)n1-c1cccc(O)c1,92*,10,81*,-31,-31,0
O=C(N[C@@H]1C=C[C@@H](CC(=O)N2CCCCC2)O[C@H]1CO)c1ccccn1,nt,nt,nt,-2,8,0
Cc1ccc(S(=O)(=O)N(C)C[C@@H]2OCCCC[C@H](C)Oc3ccc(N(C)C)cc3C(=O)N([C@H](C)CO)C[C@@H]2C)cc1,nt,-5,nt,-3,20,0
Nc1c(C(=O)NCc2ccco2)c2nc3ccccc3nc2n1CCc1ccc(F)cc1,21,1,64*,nt,nt,nt
CCN=C1NC(c2ccc(Cl)cc2)C(C(=O)OC)=C(C)N1Cc1cccc(C(F)(F)F)c1 (stereo unspecified),nt,22,nt,14,12,1
COc1ccc(S(=O)(=O)Nc2ccc3c(c2)C(=O)N([C@@H](C)CO)C[C@H](C)[C@H](CN(C)C(=O)Nc2ccccc2)OCCCC[C@H](C)O3)cc1,nt,0,nt,-3,-2,0
Cc1ccc(NC2=CC(=O)C(=O)c3ccccc32)c(C)c1,75*,-12,74*,33,37,1
COCCn1c(C)cc(C(=O)COC(=O)CNC(=O)c2ccccc2)c1C,63*,-14,54*,2,21,0
Cc1ccc2[nH]nc(C(=O)N3CCCC(C(=O)c4ccc(Cl)cc4)C3)c2c1 (stereo unspecified),59*,-9,48,3,2,0
Cc1ccc2c(c1)/C(=C/c1ccccc1)C(=O)N2,50,4,13,-5,-10,0
O=C(Cn1cnnn1)OCC(=O)c1ccc(Cl)s1,-6,-7,71*,nt,nt,nt
Cc1ccccc1Nc1nc(Nc2ccccc2C)nc(SC2=NCCS2)n1,71*,nt,18,9,2,nt
CCOC(=O)c1c(SCCN2CCCCC2)n(-c2ccccc2)c(=S)n(-c2ccccc2)c1=O,18,-7,17,79*,8,0
Cc1ccc(C(=O)Cn2cnc3ccccc3c2=O)cc1,-34,nt,54*,nt,nt,nt
O=C(O)c1cccc(NC(=S)NC(NC(=O)c2cccc([N+](=O)[O-])c2)C(Cl)(Cl)Cl)c1 (stereo unspecified),-6,-1,-4,-5,-10,0
Cc1ccc(NC(=O)C2CCN(S(=O)(=O)c3ccc4c(c3)NC(=O)C(C)S4)CC2)cc1Cl (stereo unspecified),63*,-24,47,nt,28,0
CC1=NOC(=O)/C1=C\c1ccc(-c2ccc(Cl)c(C(=O)O)c2)o1,-18,1,20,-1,-23,0
Nc1ccc(O)cc1C(=O)OCC(=O)c1ccc(C2CCCCC2)cc1,102*,11,25,nt,-15,2
COc1ccc(S(=O)(=O)Nc2ccc3c(c2)C(=O)N([C@H](C)CO)C[C@@H](C)[C@H](CN(C)C(=O)Cc2ccccc2)OCCCC[C@@H](C)O3)cc1,nt,nt,nt,10,2,0
Cc1sc(NC(=O)c2ccccc2)c(C(c2ccccn2)N2CCN(CCO)CC2)c1C (stereo unspecified),65*,7,78*,nt,15,0
COc1ccc(-c2cc(-c3nc4ccccn4c3NCc3ccccc3)ccc2OC)cc1,-9,29,-22,76*,100*,0
SMILES,TWEAK-Fn14 inh,FN deposition inh,TROY signal inh,EWS-Fli inh,LGR2 antag,Xi reactivation
N#Cc1c(N)n(CCc2ccc(F)cc2)c2nc3ccccc3nc12,63*,nt,nt,nt,nt,nt
Cc1ccc([N+](=O)[O-])cc1NC(=O)CN(C(=O)c1ccccc1Cl)C1CCCCC1,-1,32*,12,-6,nt,0
COc1ccc(NC(=O)Nc2ccc3c(c2)[C@@H]2C[C@H](CC(=O)NC4CCCC4)O[C@@H](CO)[C@@H]2O3)cc1,nt,-6,nt,3,2,0
Cc1[nH]c(C)c(C(=O)/C=C/c2ccc([N+](=O)[O-])cc2)c1C,60*,4,10,63*,nt,0
CCCN1C(=O)C(=O)c2cc(C)ccc21,-4,-1,-14,10,4,0
CC(=O)N1CCN(c2ccc(NCc3ccc(C)s3)cc2)CC1,6,-5,4,-9,nt,0
CN1C(=O)c2cc(NC(=O)Cc3cccs3)ccc2OC[C@H]2O[C@H](CC(=O)N[C@H]3CCN(Cc4ccccc4)C3)CC[C@H]21,nt,3,nt,5,12,0
CCCCCCCCCCCCCC(=O)NO,-63,8,-49,55*,25,0
CO[C@H]1CN(C)C(=O)c2ccc(NC(=O)C3CCOCC3)cc2OC[C@@H](C)N(Cc2nccs2)C[C@H]1C,nt,-2,nt,3,20,1
Cc1cc(Nc2ccccc2)nn1C(=O)c1ccccc1,7,-6,18,nt,nt,nt
CC1CCC(C(C)C)C(OC(=O)Cn2c(-c3ccc(F)cc3)[n+](C)c3ccccc32)C1 (stereo unspecified),45,-3,31,13,?,0
CN1\C(=C/C=C/C=C/C=[N+](C)C)C(C)(C)c2ccccc21,16,-9,5,66*,nt,0
Nc1nonc1-c1nc2ccccc2n1Cc1ccc(F)cc1Cl,-24,2,54*,nt,nt,nt
Cc1cc(C)n(S(=O)(=O)c2ccc(F)cc2)n1,73*,-6,-2,-4,5,0
Cc1csc(N/N=C/c2ccccn2)n1,72*,-6,-4,42,69*,0
Cc1c(/C=N/NC(=O)CNc2ccccc2)c2ccccn2c1C(=O)c1ccc(Cl)cc1,31,-1,18,nt,1,0
Oc1c(Br)cc(Br)cc1C=Nc1ccc2c(c1)OCCO2,65*,-10,67*,-13,21,-1
Cc1c(C)n(CCCN(C)C)c2ncnc(Nc3ccccc3)c12,20,0,8,-12,3,0
COc1ccccc1-c1nnc(Sc2nc([N+](=O)[O-])nn2C)o1,84*,-12,31,nt,31,nt
C[C@@H]1CN([C@H](C)CO)C(=O)c2cc(Br)cnc2O[C@H]1CN(C)CC1CCCC1,nt,nt,nt,-18,-4,-1
